Experimental data reported in ChEMBL document CHEMBL1157043, “An eco-friendly synthesis and antimicrobial activities of dihydro-2H-benzo- and naphtho-1,3-oxazine derivatives” (Eur J Med Chem, 2010).
≈ marks a conversion by molar mass, not a printed value.

Experiments:
[1] = test system: Pseudomonas aeruginosa; assay: Antimicrobial activity against Pseudomonas aeruginosa after 24 hrs; type: functional
How it was run: (§1)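 NCCLS microdilution in Mueller Hinton broth. Strains were grown 24 h on nutrient agar at 37 °C, suspended at about 1.0–2.0 × 10^7 cells/mL (McFarland-matched) in saline with 0.05% Tween 20, then diluted 100 µL into 10 mL medium. Compounds were taken from a 1 mg/mL DMSO stock as twofold dilutions, top final 50 µg/mL. Incubation was 35 °C in a moist, dark chamber, and MIC was read spectrophotometrically at 24 h.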

[2] = test system: Trichophyton mentagrophytes; assay: Antimicrobial activity against Trichophyton mentagrophytes after 72 to 96 hrs
[3] = test system: Cryptococcus neoformans; assay: Antimicrobial activity against Cryptococcus neoformans after 24 hrs; type: functional
How it was run: (§2)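 Broth microdilution per NCCLS guidelines in MOPS-buffered RPMI 1640. Starting inoculum was 1-5 × 10^3 cfu/mL, and plates were incubated at 35 °C. MIC was read spectrophotometrically at 492 nm after 24–48 h for yeasts and 72–96 h for mycelial fungi.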

[4] = test system: Escherichia coli; assay: Antimicrobial activity against Escherichia coli after 24 hrs; type: functional; how it was run: as §1
[5] = test system: Klebsiella pneumoniae; assay: Antimicrobial activity against Klebsiella pneumoniae after 24 hrs; type: functional; how it was run: as §1
[6] = test system: Candida parapsilosis; assay: Antimicrobial activity against Candida parapsilosis ATCC 22019 after 24 hrs; type: functional; conditions: Lodderomyces parapsilosis, ATCC 22019, 24 h; how it was run: as §2
[7] = test system: Staphylococcus aureus; assay: Antimicrobial activity against Staphylococcus aureus after 24 hrs; type: functional; how it was run: as §1
[8] = test system: Sporothrix schenckii; assay: Antimicrobial activity against Sporothrix schenckii after 24 hrs; type: functional; how it was run: as §2
[9] = test system: Candida albicans; assay: Antimicrobial activity against Candida albicans after 24 hrs; type: functional; how it was run: as §2
[10] = test system: Aspergillus fumigatus; assay: Antimicrobial activity against Aspergillus fumigatus after 72 to 96 hrs

Compound | MIC [1] [µg/mL] | MIC [2] [µg/mL] | MIC [3] [µg/mL] | MIC [4] [µg/mL] | MIC [5] [µg/mL] | MIC [6] [µg/mL] | MIC [7] [µg/mL] | MIC [8] [µg/mL] | MIC [9] [µg/mL] | MIC [10] [µg/mL]
CCCCN1COc2ccc(Cl)cc2C1 | > 50 | 50 (≈ 222 µM) | > 50 | > 50 | > 50 | > 50 | > 50 | 25 (≈ 111 µM) | > 50 | > 50
c1ccc2c(c1)CN(C1CCCCC1)CO2 | > 50 | 50 (≈ 230 µM) | > 50 | > 50 | > 50 | > 50 | > 50 | > 50 | > 50 | > 50
c1ccc(CN2COc3ccc4ccccc4c3C2)cc1 | > 50 | 50 (≈ 182 µM) | > 50 | > 50 | > 50 | > 50 | > 50 | 50 (≈ 182 µM) | > 50 | > 50
c1ccc2c(c1)CN(CCN1COc3ccccc3C1)CO2 | > 50 | 25 (≈ 84.4 µM) | 50 (≈ 169 µM) | > 50 | > 50 | > 50 | > 50 | 25 (≈ 84.4 µM) | > 50 | 50 (≈ 169 µM)
Clc1ccc(N2COc3ccc4ccccc4c3C2)cc1 | 50 (≈ 169 µM) | 25 (≈ 84.5 µM) | 50 (≈ 169 µM) | > 50 | 50 (≈ 169 µM) | > 50 | > 50 | 50 (≈ 169 µM) | > 50 | > 50
Cc1ccc(N2COc3ccc(Cl)cc3C2)cc1 | > 50 | 12.5 (≈ 48.1 µM) | 50 (≈ 193 µM) | 6.25 (≈ 24.1 µM) | 25 (≈ 96.3 µM) | 25 (≈ 96.3 µM) | 12.5 (≈ 48.1 µM) | 6.25 (≈ 24.1 µM) | 25 (≈ 96.3 µM) | 25 (≈ 96.3 µM)
Brc1ccc(N2COc3ccc4ccccc4c3C2)cc1 | 50 (≈ 147 µM) | 50 (≈ 147 µM) | 50 (≈ 147 µM) | > 50 | > 50 | > 50 | > 50 | 50 (≈ 147 µM) | > 50 | > 50
Cc1ccc2c(c1)CN(c1ccccc1Cl)CO2 | 50 (≈ 193 µM) | 12.5 (≈ 48.1 µM) | 25 (≈ 96.3 µM) | 50 (≈ 193 µM) | > 50 | 50 (≈ 193 µM) | > 50 | 12.5 (≈ 48.1 µM) | 50 (≈ 193 µM) | 50 (≈ 193 µM)
Clc1ccc(Cl)c(N2COc3ccc4ccccc4c3C2)c1 | > 50 | 50 (≈ 151 µM) | > 50 | 50 (≈ 151 µM) | > 50 | > 50 | > 50 | > 50 | > 50 | > 50
Fc1ccc(N2COc3ccc4ccccc4c3C2)cc1 | 50 (≈ 179 µM) | 25 (≈ 89.5 µM) | 50 (≈ 179 µM) | > 50 | 50 (≈ 179 µM) | > 50 | > 50 | 50 (≈ 179 µM) | > 50 | > 50
OC(Cn1cncn1)(Cn1cncn1)c1ccc(F)cc1F [FLUCONAZOLE] | – | 1 (≈ 3.27 µM) | 1 (≈ 3.27 µM) | – | – | 1 (≈ 3.27 µM) | – | 2 (≈ 6.53 µM) | 0.5 (≈ 1.63 µM) | 2 (≈ 6.53 µM)
Clc1ccc(N2COc3ccc4ccccc4c3C2)c(Cl)c1 | > 50 | 50 (≈ 151 µM) | > 50 | > 50 | > 50 | > 50 | > 50 | > 50 | > 50 | > 50
c1ccc(N2COc3c(ccc4ccccc34)C2)cc1 | > 50 | > 50 | > 50 | > 50 | > 50 | > 50 | > 50 | > 50 | > 50 | > 50
Clc1ccc2c(c1)CN(c1ccccc1)CO2 | > 50 | 12.5 (≈ 50.9 µM) | 50 (≈ 203 µM) | 12.5 (≈ 50.9 µM) | 50 (≈ 203 µM) | 50 (≈ 203 µM) | 25 (≈ 102 µM) | 6.25 (≈ 25.4 µM) | 50 (≈ 203 µM) | 25 (≈ 102 µM)
Cc1ccc2c(c1)CN(CCN1COc3ccc(C)cc3C1)CO2 | > 50 | 25 (≈ 77.1 µM) | 50 (≈ 154 µM) | > 50 | > 50 | 50 (≈ 154 µM) | > 50 | 12.5 (≈ 38.5 µM) | 50 (≈ 154 µM) | 50 (≈ 154 µM)
Clc1cc(Cl)c(N2COc3ccc4ccccc4c3C2)c(Cl)c1 | > 50 | 50 (≈ 137 µM) | > 50 | > 50 | > 50 | > 50 | > 50 | > 50 | > 50 | > 50
GENTAMICIN | 0.78 | – | – | 0.78 | 0.78 | – | 0.39 | – | – | –
Cc1cccc2c1OCN(c1ccccc1)C2 | > 50 | 25 (≈ 111 µM) | > 50 | 25 (≈ 111 µM) | > 50 | 50 (≈ 222 µM) | 50 (≈ 222 µM) | 25 (≈ 111 µM) | 50 (≈ 222 µM) | 50 (≈ 222 µM)
c1ccc(N2COc3ccccc3C2)cc1 | > 50 | 25 (≈ 118 µM) | > 50 | 50 (≈ 237 µM) | > 50 | 50 (≈ 237 µM) | > 50 | 25 (≈ 118 µM) | > 50 | 50 (≈ 237 µM)
CC(=O)N1CCN(c2ccc(OCC3COC(Cn4ccnc4)(c4ccc(Cl)cc4Cl)O3)cc2)CC1 (stereo not given) [KETOCONAZOLE] | – | 4 (≈ 7.53 µM) | 0.001 (≈ 0.00188 µM) | – | – | 0.031 (≈ 0.0583 µM) | – | 0.031 (≈ 0.0583 µM) | 0.002 (≈ 0.00376 µM) | 2 (≈ 3.76 µM)
c1ccc(N2COc3ccc4ccccc4c3C2)cc1 | 50 (≈ 191 µM) | > 50 | > 50 | 50 (≈ 191 µM) | > 50 | > 50 | > 50 | 25 (≈ 95.7 µM) | 50 (≈ 191 µM) | > 50
Cc1ccc(N2COc3ccc(C)cc3C2)cc1 | > 50 | 12.5 (≈ 52.2 µM) | 50 (≈ 209 µM) | 25 (≈ 104 µM) | 50 (≈ 209 µM) | 50 (≈ 209 µM) | 25 (≈ 104 µM) | 12.5 (≈ 52.2 µM) | 50 (≈ 209 µM) | 50 (≈ 209 µM)
c1ccc2c3c(ccc2c1)OCN(C1CCCCC1)C3 | > 50 | 25 (≈ 93.5 µM) | 50 (≈ 187 µM) | > 50 | > 50 | > 50 | > 50 | 50 (≈ 187 µM) | 50 (≈ 187 µM) | > 50
CCCCN1COc2ccc3ccccc3c2C1 | > 50 | 25 (≈ 104 µM) | 50 (≈ 207 µM) | > 50 | > 50 | > 50 | > 50 | 50 (≈ 207 µM) | > 50 | > 50
CCCCN1COc2ccccc2C1 | > 50 | 50 (≈ 261 µM) | > 50 | 50 (≈ 261 µM) | > 50 | > 50 | > 50 | 50 (≈ 261 µM) | > 50 | > 50
CC1(C)S[C@@H]2[C@H](NC(=O)[C@H](N)c3ccccc3)C(=O)N2[C@H]1C(=O)O [AMPICILLIN] | 50 (≈ 143 µM) | – | – | 50 (≈ 143 µM) | 0.39 (≈ 1.12 µM) | – | 0.19 (≈ 0.544 µM) | – | – | –
